Compound activity (PubChem)
An excerpt weighted towards active compounds, which were near 3.9% of everything screened.
Gli-Sufu block = Gli-Sufu pathway antagonism; 340,000 compounds, 0.74% hits; Sufu-KO-LIGHT fibroblasts, Gli luciferase reporter luminescence; inhibition, % at 5 µM;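 active means inhibition above about 55%, limit read from the data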;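 further: 0% = DMSO-treated cells and 100% = wells with medium but no cells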
Jurkat NFkB inh = inhibitors of the PMA/ionomycin-induced NF-kB reporter in Jurkat cells; PMA/ionomycin-induced NF-kB luciferase reporter, luminescence; AID 435003; inhibition, % at 4 µM; 330,000 compounds, 0.53% hits; in the data active means inhibition above about 50%
697 NFkB inh = inhibitors of the PMA/ionomycin-induced NF-kB reporter in 697 B cells. 697 B-cell NF-kB luciferase reporter, 16 h. 330,000 compounds, 0.33% hits. AID 435022. inhibition, % at 4 µM; in the data active means inhibition above about 35%
CHOP inh = inhibitors of CHOP induction in ER stress response. CHO-K1 CHOP-promoter luciferase, tunicamycin-induced, 15-18 h. inhibition, % at 10 µM. 220,000 compounds, 3.8% hits;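 active means compounds that reduced the stress-induced luciferase reporter signal by more than about 70% of percent inhibition, limit read from the data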;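 further: 0% = tunicamycin plus vehicle and 100% = wells without tunicamycin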
XBP1 UPR activ = adaptive UPR (XBP1) activation; CHO-XBP1 luciferase reporter, IRE1-XBP1 UPR activation, luminescence; percent of tunicamycin response, DMSO as zero; activation, % at 20 µM; 330,000 compounds, 0.33% hits; AID 463104;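 active means versus positive control, 20 µM dose yields 30% or more activation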;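 further: 100% = tunicamycin at 10 µg/mL and 0% = DMSO only wells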
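Material – CHO cell line with stable XBP1 luciferase reporter · Buffer or medium – F12 plus 10% FBS · Compound – single point, 20 µM final compound, 1% DMSO · Schedule – 16-18 h cell attachment at 37 °C, then 6 h compound exposure · Signal – Steady-Glo luminescence read · Benchmarks – high control tunicamycin 10 µg/mL final, low control DMSO vehicle only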
CHOP UPR activ = apoptotic UPR (CHOP) activation | 330,000 compounds, 0.34% hits | activation, % at 10 µM | CHO-CHOP luciferase reporter, luminescence; percent of tunicamycin response over DMSO baseline;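 active means at 10 µM dose, activation of 40% or more, normalized to positive control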;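 further: 100% = tunicamycin at 10 µg/mL and 0% = DMSO alone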
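System: CHO-CHOP luciferase reporter cell line | Buffer or medium: F12 medium containing 10% fetal bovine serum | Doses: One dose, 10 µM in 0.5% DMSO | Times: 6 h compound exposure at 37 °C after overnight seeding | Signal: Luciferase luminescence | Read-out: % activation vs tunicamycin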
* = called active by the depositor; / = no result given.

SMILES	Gli-Sufu block	Jurkat NFkB inh	697 NFkB inh	CHOP inh	XBP1 UPR activ	CHOP UPR activ
CCCC(=O)N=C1SC2CS(=O)(=O)CC2N1c1ccc(-c2nc3ccc(C)cc3s2)cc1 (centres undefined)	-74	-103	-125	77*	65*	18
CCCCN(CCCNC(=O)CN1C(=O)COc2ccccc21)c1ccccc1	7	7	-8	74*	-2	1
Cc1ccc(-c2nc(N)sc2-c2ccccc2)cc1C	2	-3	-7	87*	5	1
CN(C)c1ccc(C(CNS(=O)(=O)c2ccc3ccccc3c2)c2c[nH]c3ccccc23)cc1 (centres undefined)	7	3	-7	76*	-1	1
CC1=C(OC(=O)c2ccccc2)C(C)(C)C(c2ccc(Br)cc2)OC1=O (centres undefined)	4	0	-15	91*	-4	0
COc1cc(CNc2nc(C)c([N+](=O)[O-])c(C)c2C#N)cc(OC)c1	8	-13	22	71*	3	-2
CC(C)OC(=O)n1c(=S)oc2ccccc21	8	-1	20	49	-4	-2
CC(NC(=O)C1CCN(C(=O)[C@@H]2Cc3ccccc3CN2)CC1)c1ccccc1 (some centres undefined)	-24	-4	-2	/	-2	1
CC(C)Cn1c(=O)c(C(=O)N/N=C/c2cccc(F)c2)c(O)c2ccccc21	15	8	8	82*	3	2
CCOc1ncccc1C(=O)OCC(=O)NC1CCCCCC1	5	9	13	/	-1	1
Cc1ccc(NC(=O)CSc2nn(-c3ccccc3)c(=S)s2)cc1S(=O)(=O)N(C)C	8	13	-48	76*	1	5
Cc1c(Cl)c([N+](=O)[O-])nn1CC(=O)N1CCN(C23CC4CC(CC(C4)C2)C3)CC1	10	18	1	/	0	2
O=C(NC12CC3CC(CC(C3)C1)C2)c1ccccc1O	-1	0	-20	77*	3	2
COc1ccc(CC(=O)Nc2cc3oc4ccccc4c3cc2OC)cc1	-39	-80	-32	17	2	6
CCOC(=O)c1c(NC(=O)CN2CCCc3ccccc32)sc(C)c1C	2	6	8	52	-5	4
Cc1ccc2nc(NC(=O)CN3CCN(c4ccccn4)CC3)sc2c1	20	-2	-5	/	-2	2
O=C(NCCCc1ccccc1)c1cccc(NC(=O)C2CCCC2)c1	-6	/	/	/	/	/
Cc1ccc(-c2nnc3ccc(SCC(=O)N4CCc5ccccc54)nn23)cc1	-17	-2	-6	85*	19	5
CC(C)c1ccccc1OCC(=O)NC1CCCc2ccccc21 (centres undefined)	11	16	23	75*	1	3
COc1cc2c(cc1OC)C(C1C(=O)CCCC1=O)N(C(=O)CCl)CC2 (centres undefined)	1	-10	21	24	-3	-1
O=C(N=NC(=O)c1ccc2c(O)n(CC3CCCO3)c(O)c2c1)c1cccnc1 (centres undefined)	1	13	-8	6	-1	3
CCOC(=O)CCNC(=O)N1CCCC(Cc2ccccc2)(C(=O)OCC)C1 (centres undefined)	-6	-1	0	/	0	0
CCN1CCc2c(sc(NC(=O)Nc3ccc(Cl)c(Cl)c3)c2C(N)=O)C1	-7	/	/	70*	/	/
CC1=CC2=NC(=O)/C(=C\c3ccc(-c4ccc(Cl)cc4)o3)C(=N)N2O1	/	/	/	93*	/	/
CC(=O)N(C(C)=O)N1C(=O)/C(=C/c2ccc(Cl)cc2)SC1=S	-14	4	1	91*	0	-1
SMILES	Gli-Sufu block	Jurkat NFkB inh	697 NFkB inh	CHOP inh	XBP1 UPR activ	CHOP UPR activ
CCOC(=O)NC1=NCC(C)(C)S1	-11	/	/	/	/	/
Cc1cc(C)c(S(=O)(=O)/N=C2\C=C(Nc3ccc(C(=O)O)cc3)C(=O)c3ccccc32)c(C)c1	-1	4	-14	/	-10	36
CCCCCCn1c(O)c(/C=C2\C=NN=C2c2ccccc2)sc1=S	3	6	18	51	1	-1
COc1ccc2sc(-c3ccc(SC)cc3)c(-c3ccc(O)cc3)c2c1	0	-8	4	/	14	3
COc1ccc(-c2[nH]c(-c3ccc(SC)cc3)nc2SCC(=O)Nc2nccs2)cc1	10	-23	7	77*	3	2
O=C(NNC(=O)c1cnccn1)c1ccc(Cl)c(Cl)c1	-20	1	12	/	-3	0
CCOC(=O)Cn1nnnc1CN(CCc1ccccc1)Cc1cc2cc(CC)ccc2[nH]c1=O	-6	4	16	81*	0	2
CCCNC(=O)COC(=O)c1ccccc1OCC(=O)Nc1ccc(Br)cc1	32	-8	-48	80*	-1	7
Cc1cccc(CCN2C(N(C)C)=NC[C@@H]2Cc2ccccc2)c1	33	8	-6	/	-1	0
Cc1ccccc1NC(=O)CSc1nnc(C)c2ccccc12	-20	21	-9	/	0	2
CC(=O)c1ccc(-n2nnnc2SCC(=O)Nc2sc(C)c(C)c2C#N)cc1	4	-9	10	81*	2	2
C/C(CC(=O)Nc1ccc(OCc2ccccc2)cc1)=N\NC(=O)C(=O)Nc1cccc(C)c1	-22	-25	-16	94*	2	0
Cc1ccc(C)c(OCCC(=O)OCC(=O)NC2CCCC2)c1	-12	-9	28	/	-3	3
CC(OC(=O)Cc1ccccc1F)C(=O)Nc1ccc(Cl)cn1 (centres undefined)	2	12	5	/	0	-1
COc1ccc(CCNC(=O)c2cc(S(=O)(=O)N3CCCCC3)c[nH]2)cc1OC	-8	4	1	/	-4	-2
CCOc1ccccc1OCC(O)CNC (centres undefined)	3	17	25	72*	0	1
Cc1nn(C(=O)c2cccs2)c(C)c1CN1C(=O)c2ccccc2C1=O	4	-9	-29	81*	15	4
COC(=O)c1ccccc1NC(=O)c1ccc2c(c1)OCCO2	-5	0	-29	26	0	2
CCOc1ccc(NC(=O)CCC(=O)NNC(=O)c2cccc([N+](=O)[O-])c2)cc1	6	5	8	/	-1	0
C[C@@H]1CN([C@H](C)CO)C(=O)Cc2cc(NS(=O)(=O)c3ccc(F)cc3)ccc2O[C@H]1CN(C)Cc1ccc(C(=O)O)cc1	0	8	18	/	-3	1
NC1=NC[C@H](CC2CCCCC2)N1CCc1cc(C(F)(F)F)cc(C(F)(F)F)c1	6	5	4	94*	2	0
